# Test results published in ChEMBL document CHEMBL1150328, “Acetic acid aldose reductase inhibitors bearing a five-membered heterocyclic core with potent topical activity in a visual impairment rat model” (J Med Chem, 2008).
# Calls of active or inactive are those of the source. No cut-off for these calls is given here.
# Experiments:
# [1] = Inhibition of ALR1 in Sprague-Dawley rat kidney by spectrophotometry; assay type: tissue-based
# Summary of the method: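 Rat kidney enzyme from 3 vol 10 mM sodium phosphate pH 7.2 homogenate (0.25 M sucrose, EDTA, β-mercaptoethanol), 40-75% ammonium sulfate cut, dialyzed. 37 °C, 0.25 mL 20 mM sodium D-glucuronate, 0.25 mL 0.12 mM NADPH, 0.1 M phosphate pH 7.2, 1 mL total. NADPH oxidation followed at 340 nm against a substrate-free blank.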
# [2] = (§1) Inhibition of ALR2 in Sprague-Dawley rat lens by spectrophotometry; assay type: tissue-based, Lens of camera-type eye
# Summary of the method: (§2)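 Rat lens extract, ammonium sulfate fractionated and dialyzed. 30 °C, 0.1 M sodium phosphate pH 6.2 with 0.25 mL 10 mM D,L-glyceraldehyde and 0.25 mL 0.104 mM NADPH in 1 mL total. Preincubated 10 min without substrate, then read 5 min at 340 nm against a substrate-free blank. Screened at 10^-4 M, then 10^-5 to 10^-8 M. IC50 by linear regression of log-dose curve, ≥4 concentrations.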
# Rattus norvegicus [3] = species on record: Rattus norvegicus; assay: as §1; assay type: tissue-based; details: Lens of camera-type eye; summary of the method: as §2
# Rattus norvegicus [4] = species on record: Rattus norvegicus; assay: Inhibition of ALR2 in Sprague-Dawley rat lens at >100 uM by spectrophotometry; assay type: tissue-based; details: Lens of camera-type eye; summary of the method: as §2
# Rattus norvegicus [5] = assay: Prevention of cataract development in severely galactosemic Sprague-Dawley Albino rat assessed as lens opacification administered four timely daily as 3% eye-drop solution in precorneal region for 21 days by slit-lamp microscopy; assay type: functional, organism-based; details: Lens of camera-type eye
# Summary of the method: (§3)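 Sprague-Dawley rats, 45-55 g, on 50% D-galactose chow, 15 per group. Both eyes dosed four times daily with 3% eye-drops or vehicle, starting one day before the diet switch. Lenses examined by slit-lamp after 1% atropine dilation at baseline and days 6, 8, 10, 14, 21. Graded stages 0-4, animals per stage counted, Mann-Whitney U-test.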
# Rattus norvegicus [6] = assay: Prevention of cataract development in severely galactosemic Sprague-Dawley Albino rat assessed as lens opacification administered four timely daily as 3% eye-drop solution in precorneal region for 18 days by slit-lamp microscopy; assay type: functional, organism-based; details: Lens of camera-type eye
# Rattus norvegicus [7] = assay: Prevention of cataract development in severely galactosemic Sprague-Dawley Albino rat assessed as lens opacification administered four timely daily as 3% eye-drop solution in precorneal region for 15 days by slit-lamp microscopy; assay type: functional, organism-based; details: Lens of camera-type eye
# Rattus norvegicus [8] = assay: Prevention of cataract development in severely galactosemic Sprague-Dawley Albino rat assessed as lens opacification administered four timely daily as 3% eye-drop solution in precorneal region for 13 days by slit-lamp microscopy; assay type: functional, organism-based; details: Lens of camera-type eye
# Rattus norvegicus [9] = assay: Prevention of cataract development in severely galactosemic Sprague-Dawley Albino rat assessed as lens opacification administered four timely daily as 3% eye-drop solution in precorneal region for 11 days by slit-lamp microscopy; assay type: functional, organism-based; details: Lens of camera-type eye
# Rattus norvegicus [10] = assay: Prevention of cataract development in severely galactosemic Sprague-Dawley Albino rat assessed as lens opacification administered four timely daily as 3% eye-drop solution in precorneal region for 16 days by slit-lamp microscopy; assay type: functional, organism-based; details: Lens of camera-type eye
# Rattus norvegicus [11] = assay: Prevention of cataract development in severely galactosemic Sprague-Dawley Albino rat assessed as lens opacification administered four timely daily as 3% eye-drop solution in precorneal region for 17 days by slit-lamp microscopy; assay type: functional, organism-based; details: Lens of camera-type eye
# Rattus norvegicus [12] = assay: Prevention of cataract development in severely galactosemic Sprague-Dawley Albino rat assessed as lens opacification administered four timely daily as 3% eye-drop solution in precorneal region for 19 days by slit-lamp microscopy; assay type: functional, organism-based; details: Lens of camera-type eye
# Rattus norvegicus [13] = assay: Prevention of cataract development in severely galactosemic Sprague-Dawley Albino rat assessed as lens opacification administered four timely daily as 3% eye-drop solution in precorneal region for 14 days by slit-lamp microscopy; assay type: functional, organism-based; details: Lens of camera-type eye; summary of the method: as §3
# Rattus norvegicus [14] = assay: Prevention of cataract development in severely galactosemic Sprague-Dawley Albino rat assessed as lens opacification administered four timely daily as 3% eye-drop solution in precorneal region for 20 days by slit-lamp microscopy; assay type: functional, organism-based; details: Lens of camera-type eye
# Rattus norvegicus [15] = assay: Prevention of cataract development in severely galactosemic Sprague-Dawley Albino rat assessed as lens opacification administered four timely daily as 3% eye-drop solution in precorneal region for 12 days by slit-lamp microscopy; assay type: functional, organism-based; details: Lens of camera-type eye
# Rattus norvegicus [16] = assay: Prevention of cataract development in severely galactosemic Sprague-Dawley Albino rat administered four timely daily as 3% eye-drop solution in precorneal region for 21 days; assay type: functional, organism-based; summary of the method: as §3
Structure (SMILES),IC50 [1] [µM],IC50 [2] [µM],also measured
O=C(O)Cc1nc(-c2ccc(Br)cc2F)no1,> 10,2,–
Cc1ccc(-c2nc(CC(=O)O)co2)cc1,–,–,Activity (Rattus norvegicus [3]): inactive; Activity (Rattus norvegicus [4]): Active
O=C(O)Cc1nc(-c2ccc(Cl)cc2)no1,> 10,3.95,–
Cc1ccc(-c2noc(CC(=O)O)n2)cc1,> 10,2.5,–
COc1ccc(-c2nc(CC(=O)O)co2)cc1,–,54.8,–
COc1ccc2c(C(=S)N(C)CC(=O)O)cccc2c1C(F)(F)F [TOLRESTAT],> 10,0.05,Activity (Rattus norvegicus [5]): Active; Activity (Rattus norvegicus [6]): Active; Activity (Rattus norvegicus [7]): Active; Activity (Rattus norvegicus [8]): Active; Activity (Rattus norvegicus [9]): Active; Activity (Rattus norvegicus [10]): Active; Activity (Rattus norvegicus [11]): Active; Activity (Rattus norvegicus [12]): Active; Activity (Rattus norvegicus [13]): Active; Activity (Rattus norvegicus [14]): Active; Activity (Rattus norvegicus [15]): Active
O=C(O)Cc1nc(-c2ccc(Br)cc2)no1,> 10,0.69,–
O=C(O)Cc1coc(-c2ccc(F)cc2)n1,–,–,Activity (Rattus norvegicus [3]): inactive; Activity (Rattus norvegicus [4]): Active
O=C(O)Cc1nc(-c2cccc([N+](=O)[O-])c2)no1,> 10,0.71,–
COc1ccc(-c2noc(CC(=O)O)n2)cc1,> 10,0.27,Activity (Rattus norvegicus [5]): Active; Activity (Rattus norvegicus [6]): Active; Activity (Rattus norvegicus [7]): Active; Activity (Rattus norvegicus [8]): Active; Activity (Rattus norvegicus [9]): Active; Activity (Rattus norvegicus [10]): Active; Activity (Rattus norvegicus [11]): Active; Activity (Rattus norvegicus [13]): Active; Activity (Rattus norvegicus [16]): Active; Activity (Rattus norvegicus [15]): Active
O=C(O)Cc1nc(-c2ccc(C(F)(F)F)cc2)no1,> 10,1.08,–
O=C(O)Cc1nc(-c2ccccc2)no1,> 10,3.33,–
O=C(O)Cc1coc(-c2ccccc2)n1,–,–,Activity (Rattus norvegicus [3]): inactive; Activity (Rattus norvegicus [4]): Active

# Second part, led by results:
IC50 [1] [µM],IC50 [2] [µM],Structure (SMILES),also measured
> 10,21.7,O=C(O)Cc1nc(Cc2ccc(F)cc2)no1,–
> 10,5.11,O=C(O)Cc1nc(Cc2ccc(Cl)cc2)no1,–
> 10,0.36,O=C(O)Cc1nc(Cc2ccc(Br)cc2F)no1,–
> 10,6.3,O=C(O)Cc1nc(Cc2ccc(C(F)(F)F)cc2)no1,–
> 10,8.18,COc1ccc(Cc2noc(CC(=O)O)n2)cc1,–
> 10,0.3,O=C(O)Cc1nc(Cc2cccc([N+](=O)[O-])c2)no1,–
> 10,5.29,Cc1ccc(Cc2noc(CC(=O)O)n2)cc1,–
> 10,28.4,O=C(O)Cc1nc(Cc2ccccc2)no1,–
> 10,1.66,O=C(O)Cc1nc(Cc2ccc(Br)cc2)no1,–
> 10,8.43,O=C(O)Cc1nc(-c2ccc(F)cc2)no1,–
